Reference: ChEMBL document CHEMBL4014267, “Anti-inflammatory and Antiosteoporosis Flavonoids from the Rhizomes of Helminthostachys zeylanica” (J Nat Prod, 2017)
Activity calls are given as the source filed them. No cut-off for these calls is given here.

How the values were obtained:
Format in all cases: functional, cell-based
[1] = test system: BV-2; assay: Antiinflammatory activity in mouse BV2 cells assessed as inhibition of LPS-induced nitric oxide production after 24 hrs by Griess assay; settings: BV-2, 24 h
In short: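 Murine BV2 microglia were grown in DMEM with 5% FBS and stimulated with LPS (0.5 μg/mL). NO was read as nitrite accumulated in the medium 24 h after stimulation, using Griess reagent.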

[2] = test system: RAW264.7; assay: Osteoblastogenic activity in mouse […] cells at 10 uM
[3] = test system: RAW264.7; assay: Antiosteoporotic activity in mouse RAW264.7 cells assessed as inhibition of RANKL-induced osteoclast differentiation after 4 to 5 days by TRAP assay
In short: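 RAW264.7 macrophages were differentiated for 4−5 days in DMEM with 100 ng/mL recombinant murine RANKL, alone or with test agent at 1, 3, 10 or 20 μM. Cells were then fixed and TRAP activity was read with a p-nitrophenylphosphate reaction buffer.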

For `C=C1CCCC(C)(C)[C@H]1Cc1c(OC)cc2oc(-c3ccc(O)c(O)c3)c(OC)c(=O)c2c1O`, the IC50 [1] was 6.7 µM, the Activity [2] was “inactive” and the IC50 [3] was 3.2 µM.

With `C=C1CCCC(C)(C)[C@H]1Cc1c(OC)cc2oc(-c3ccc(O)c(O)c3)cc(=O)c2c1O` the IC50 [1] was 8.1 µM, the Activity [2] was “Active” and the IC50 [3] was 1.8 µM.

`CC1=CCCC(C)(C)C1Cc1c(O)cc(/C=C/c2ccc(O)cc2)cc1O` (stereo not drawn) gave an IC50 [1] of 6.2 µM.

In the case of `CC1(C)CC=C[C@]2(C)Oc3c(O)cc4oc5c(=O)c6c(O)cc(O)cc6oc5c4c3C[C@H]12` [UGONIN O], the IC50 [1] is reported as 7.7 µM, the Activity [2] is reported as “inactive” and the IC50 [3] is reported as 3.3 µM.

In the case of `S=C(S)N1CCCC1` [PYRROLIDINE DITHIOCARBAMATE], the IC50 [1] is reported as 10.8 µM.

In the case of `CC1(C)CCC[C@]2(C)Oc3c(c(O)cc4oc(-c5ccc(O)c(O)c5)cc(=O)c34)C[C@H]12`, the IC50 [1] is reported as 19.7 µM, the Activity [2] is reported as “inactive” and the IC50 [3] is reported as 4.6 µM.

In the case of `O=c1c(-c2ccc(O)cc2)coc2cc(O)cc(O)c12` [GENISTEIN], the IC50 [3] is reported as 11.4 µM.

For `CC1(C)CCC[C@@]2(C)Oc3c(c(O)cc4oc(-c5ccc(O)c(O)c5)cc(=O)c34)C[C@H]12`, the IC50 [1] was 24.1 µM, the Activity [2] was “inactive” and the IC50 [3] was > 10 µM.

In the case of `CC1=CCCC(C)(C)C12Cc1c(c(O)cc3oc4c(=O)c5c(O)cc(O)cc5oc4c13)O2` (stereo not drawn), the IC50 [1] is reported as 18 µM, the Activity [2] is reported as “inactive” and the IC50 [3] is reported as 4.5 µM.

With `CC1=CCCC(C)(C)C1Cc1c(O)c(O)cc2oc3c(=O)c4c(O)cc(O)cc4oc3c12` (stereo not drawn) [UGONIN M] the IC50 [1] was 10.1 µM, the Activity [2] was “inactive” and the IC50 [3] was 2.5 µM.

`CC1(C)CCC[C@]2(C)Oc3c(O)cc4oc5c(=O)c6c(O)cc(O)cc6oc5c4c3C[C@H]12` was tested, and the IC50 [1] was 7 µM, the Activity [2] was “inactive” and the IC50 [3] was 3.5 µM.

`C=C1CCCC(C)(C)[C@H]1Cc1c(O)cc2oc(-c3ccc(O)c(O)c3)cc(=O)c2c1O` was tested, and the IC50 [1] was 6.5 µM.
